In brackets after ≈: the same amount, converted by molar mass.

As usually defined, the MIC is the smallest concentration in the dilution series that meets the test's criterion for growth inhibition. The low end stands for a more susceptible organism, the high end for a less susceptible organism.

Common to all, as to type: functional
Assay [1] concerns Enterococcus faecalis. In words: Antimicrobial activity against Enterococcus faecalis NKH2 harboring pMG2200-like and pMG2201-like plasmids after 24 hrs by agar dilution method. As to conditions: NKH2, 24 h. Put shortly:
(§1)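 Agar dilution MICs on clinical E. faecalis isolates. Overnight Mueller-Hinton broth culture diluted 100-fold; ~5 × 10^5 cells inoculated onto Mueller-Hinton medium holding a concentration series of each drug. Incubated at 37°C and read at 24 h. Testing and interpretation follow CLSI (NCCLS) standards, with E. faecium ATCC 9790 as control strain.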
On the technique in general: Agar dilution tests growth on a series of plates holding different concentrations.

For assay [2], the system named is Enterococcus faecalis. In words: Antimicrobial activity against Enterococcus faecalis NKH5 harboring pMG2200-like plasmid after 24 hrs by agar dilution method. As to conditions: NKH5, 24 h. Put shortly:
as §1

The subject of assay [3] is Enterococcus faecalis. Description: Antimicrobial activity against Enterococcus faecalis NKH15 harboring pMG2200-like and pMG2201-like plasmids after 24 hrs by agar dilution method. As to conditions: NKH15, 24 h. In a few lines: as §1
Assay [4] deals with Enterococcus faecalis. In words: Antimicrobial activity against Enterococcus faecalis NKH4 harboring pMG2200-like and pMG2201-like plasmids after 24 hrs by agar dilution method. As to conditions: NKH4, 24 h. Put shortly:
as §1

The subject of assay [5] is Enterococcus faecalis. Description: Antimicrobial activity against Enterococcus faecalis NKH1 harboring pMG2200-like plasmid after 24 hrs by agar dilution method. As to conditions: NKH1, 24 h. Put shortly: as §1
Assay [6] concerns Enterococcus faecalis. Description: Antimicrobial activity against Enterococcus faecalis NKH6 harboring pMG2200-like and pMG2201-like plasmids after 24 hrs by agar dilution method. The conditions noted are these: NKH6, 24 h. Put shortly:
as §1

Assay [7] relates to Enterococcus faecalis. Description: Antimicrobial activity against Enterococcus faecalis NKH3 harboring pMG2200-like and pMG2201-like plasmids after 24 hrs by agar dilution method. The conditions noted are these: NKH3, 24 h. Put shortly: as §1
Assay [8] has as its system Enterococcus faecalis. Description: Antimicrobial activity against Enterococcus faecalis NKH11 harboring pMG2200-like plasmid after 24 hrs by agar dilution method. The conditions noted are these: NKH11, 24 h. In a few lines: as §1
For assay [9], the system named is Enterococcus faecalis. In words: Antimicrobial activity against Enterococcus faecalis NKH10 harboring pMG2200-like and pMG2201-like plasmids after 24 hrs by agar dilution method. The conditions noted are these: NKH10, 24 h. Put shortly:
as §1

The subject of assay [10] is Enterococcus faecalis. Description: Antimicrobial activity against Enterococcus faecalis NKH12 harboring pMG2200-like and pMG2201-like plasmids after 24 hrs by agar dilution method. As to conditions: NKH12, 24 h. In a few lines: as §1
Assay [11] relates to Enterococcus faecalis. Description: Antimicrobial activity against Enterococcus faecalis NKH7 harboring pMG2200-like plasmid after 24 hrs by agar dilution method. As to conditions: NKH7, 24 h. Put shortly:
as §1

The test system of assay [12] is Enterococcus faecalis. In words: Antimicrobial activity against Enterococcus faecalis NKH13 harboring pMG2200-like and pMG2201-like plasmids after 24 hrs by agar dilution method. The conditions noted are these: NKH13, 24 h. In a few lines: as §1
Assay [13] concerns Enterococcus faecalis. In words: Antimicrobial activity against Enterococcus faecalis NKH14 harboring pMG2200-like and pMG2201-like plasmids after 24 hrs by agar dilution method. As to conditions: NKH14, 24 h. In a few lines:
as §1

Assay [14] has as its system Enterococcus faecalis. Description: Antimicrobial activity against Enterococcus faecalis NKH18 harboring pMG2200-like and pMG2201-like plasmids after 24 hrs by agar dilution method. The conditions noted are these: NKH18, 24 h. Put shortly:
as §1

The test system of assay [15] is Enterococcus faecalis. Description: Antimicrobial activity against Enterococcus faecalis NKH9 harboring pMG2200-like and pMG2201-like plasmids after 24 hrs by agar dilution method. The conditions noted are these: NKH9, 24 h. Put shortly:
as §1

Assay [16] deals with Enterococcus faecalis. In words: Antimicrobial activity against Enterococcus faecalis NKH8 harboring pMG2200-like and pMG2201-like plasmids after 24 hrs by agar dilution method. As to conditions: NKH8, 24 h. Put shortly:
as §1

For assay [17], the system named is Enterococcus faecalis. In words: Antimicrobial activity against Enterococcus faecalis NKH17 harboring pMG2200-like plasmid after 24 hrs by agar dilution method. The conditions noted are these: NKH17, 24 h. Put shortly:
as §1

Assay [18] has as its system Enterococcus faecalis. Description: Antimicrobial activity against Enterococcus faecalis NKH16 harboring pMG2200-like plasmid after 24 hrs by agar dilution method. As to conditions: NKH16, 24 h. Put shortly:
as §1

For `CC1(C)S[C@@H]2[C@H](NC(=O)[C@H](N)c3ccccc3)C(=O)N2[C@H]1C(=O)O` [AMPICILLIN], the MIC in the assay on Enterococcus faecalis [1], in the assay with Enterococcus faecalis [2], in the assay with Enterococcus faecalis [3], against Enterococcus faecalis [4], in the assay with Enterococcus faecalis [5] and against Enterococcus faecalis [6] was 4 µg/mL (≈ 11.4 µM) each time. In addition, the MIC against Enterococcus faecalis [7], in the assay on Enterococcus faecalis [8], in the assay on Enterococcus faecalis [9] and with Enterococcus faecalis [10] was 4 µg/mL (≈ 11.4 µM) each time.
For the compound `O=C(N[C@H](CO)[C@H](O)c1ccc([N+](=O)[O-])cc1)C(Cl)Cl` [CHLORAMPHENICOL], the MIC was determined as 4 µg/mL (≈ 12.4 µM) against Enterococcus faecalis [11]; 8 µg/mL (≈ 24.8 µM) against Enterococcus faecalis [1]; 4 µg/mL (≈ 12.4 µM) in the assay with Enterococcus faecalis [2]; 8 µg/mL (≈ 24.8 µM) in the assay with Enterococcus faecalis [3]; 8 µg/mL (≈ 24.8 µM) in the assay on Enterococcus faecalis [4]; 8 µg/mL (≈ 24.8 µM) with Enterococcus faecalis [5]. Further, the MIC against Enterococcus faecalis [6], in the assay on Enterococcus faecalis [12], against Enterococcus faecalis [13], against Enterococcus faecalis [14], against Enterococcus faecalis [15] and in the assay with Enterococcus faecalis [7] was 8 µg/mL (≈ 24.8 µM) in each case. Besides, the MIC stood at 8 µg/mL (≈ 24.8 µM) against Enterococcus faecalis [8]; 8 µg/mL (≈ 24.8 µM) with Enterococcus faecalis [16]; 4 µg/mL (≈ 12.4 µM) against Enterococcus faecalis [17]; 8 µg/mL (≈ 24.8 µM) in the assay with Enterococcus faecalis [9]; 8 µg/mL (≈ 24.8 µM) in the assay on Enterococcus faecalis [10]; 4 µg/mL (≈ 12.4 µM) with Enterococcus faecalis [18].
As for `O=C(O)c1cn(C2CC2)c2cc(N3CCNCC3)c(F)cc2c1=O` [CIPROFLOXACIN], the MIC against Enterococcus faecalis [11], against Enterococcus faecalis [1], in the assay on Enterococcus faecalis [2], in the assay on Enterococcus faecalis [3], in the assay with Enterococcus faecalis [4] and in the assay on Enterococcus faecalis [5] was 64 µg/mL (≈ 193 µM) in each case. Moreover, the MIC against Enterococcus faecalis [6], against Enterococcus faecalis [12], against Enterococcus faecalis [13], with Enterococcus faecalis [14], in the assay with Enterococcus faecalis [15] and against Enterococcus faecalis [7] was 64 µg/mL (≈ 193 µM) throughout. Further, the MIC with Enterococcus faecalis [8], in the assay on Enterococcus faecalis [16], against Enterococcus faecalis [17], against Enterococcus faecalis [9], in the assay with Enterococcus faecalis [10] and against Enterococcus faecalis [18] was 64 µg/mL (≈ 193 µM) in each case.
`CC[C@H]1OC(=O)[C@H](C)[C@@H](O[C@H]2C[C@@](C)(OC)[C@@H](O)[C@H](C)O2)[C@H](C)[C@@H](O[C@@H]2O[C@H](C)C[C@H](N(C)C)[C@H]2O)[C@](C)(O)C[C@@H](C)C(=O)[C@H](C)[C@@H](O)[C@]1(C)O` [ERYTHROMYCIN]: the MIC was 0.125 µg/mL (≈ 0.17 µM) against Enterococcus faecalis [11]; greater than 1020 µg/mL against Enterococcus faecalis [1]; 0.125 µg/mL (≈ 0.17 µM) in the assay on Enterococcus faecalis [2]; greater than 1020 µg/mL with Enterococcus faecalis [3]; greater than 1020 µg/mL against Enterococcus faecalis [4]; 0.25 µg/mL (≈ 0.341 µM) in the assay with Enterococcus faecalis [5]. Further, the minimal inhibitory concentration (MIC) against Enterococcus faecalis [6], in the assay on Enterococcus faecalis [12], in the assay on Enterococcus faecalis [13], with Enterococcus faecalis [14], against Enterococcus faecalis [15] and with Enterococcus faecalis [7] was greater than 1020 µg/mL throughout. Further, the MIC with Enterococcus faecalis [8] was 0.125 µg/mL (≈ 0.17 µM); with Enterococcus faecalis [16], greater than 1020 µg/mL; against Enterococcus faecalis [17] it was 0.125 µg/mL (≈ 0.17 µM); with Enterococcus faecalis [9], greater than 1020 µg/mL; in the assay with Enterococcus faecalis [10], greater than 1020 µg/mL; in the assay on Enterococcus faecalis [18], 0.125 µg/mL (≈ 0.17 µM).
